Data set [1] concerns Mycobacterium tuberculosis. Kind of data set: Inhibition of Ndh2 in Mycobacterium tuberculosis assessed as decrease in ATP concentration measured after 24 hrs. The conditions noted are these: DDE = dose-dependent effect. In a few lines:
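Log-phase H37Rv diluted to OD600 0.01 in complete 7H9 and exposed in 96-well plates to compound added from a 100× DMSO stock, at 37°C. ATP measured with BacTiter-Glo luminescence after 4 and 24 h; three independent experiments.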

For data set [2], the system named is Mycobacteroides abscessus. Kind of data set: Antibiotic activity against Mycobacterium abscessus CIP104536, Smooth variant assessed as reduction in bacterial cell growth by measuring resazurin reduction incubated for 6 days by fluorescence microplate based assay. In kind it is functional. The conditions noted are these: 144 h, time 6 day. (In general: Resazurin is reduced to fluorescent resorufin, in cell work by metabolically active cells.)

Data set [3] has as its system Escherichia coli. Kind of data set: Antibiotic activity against Escherichia coli BW25113 assessed as reduction in bacterial cell growth by measuring resazurin reduction incubated for 6 days by fluorescence microplate based assay. In kind it is functional. The conditions noted are these: BW25113, 144 h, time 6 day. In a few lines:
(§1)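 E. coli BW25113, E. coli ΔtolC and S. aureus SH1000 were cultured and tested in cation-adjusted Mueller Hinton II broth. Viability was read by adding resazurin and measuring resorufin fluorescence at Ex 530 nm / Em 590 nm.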

For data set [4], the system named is Mycobacterium tuberculosis. The data set is described as follows: Bactericidal activity against replicating Mycobacterium tuberculosis H37Rv assessed as reduction in colony forming unit measured at 2 to 4 times of MIC after 1 to 2 weeks. The class given is functional. The conditions noted are these: time 1-2 weeks. In a few lines: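 Mid-log H37Rv in 7H9-GTy-OADC diluted to OD600 0.02 (~1×10⁶ cfu/mL) and exposed to compound in 96-well replica plates for 1 or 2 weeks. For the 3 lowest concentrations without visible growth, serial 10-fold dilutions plated on 7H11-OADC and cfu counted over 6 weeks at 37°C. Four independent experiments; log10 cfu/mL ± SD.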

Another data set concerns Klebsiella pneumoniae. Kind of data set: Antibiotic activity against Klebsiella pneumoniae LMG 2095 assessed as reduction in bacterial cell growth by measuring resazurin reduction incubated for 6 days by fluorescence microplate based assay. In kind it is functional. The settings on record: LMG 2095, 144 h, time 6 day.
Data set [5] can be described thus: Metabolic stability in mouse liver microsomes. The class given is ADME, Microsome. (Microsomes from liver hold many membrane-bound enzymes, among them those of drug oxidation.)
For the next data set, the system named is Acinetobacter baumannii. The data set is described as follows: Antibiotic activity against Acinetobacter baumannii LMG-17978 assessed as reduction in bacterial cell growth by measuring resazurin reduction incubated for 6 days by fluorescence microplate based assay. The class given is functional. The settings on record: LMG-17978, 144 h, time 6 day.
The subject of a further data set is Mycobacterium avium. The data set is described as follows: Antibiotic activity against Mycobacterium avium TMC 724, ATCC-25291 assessed as reduction in bacterial cell growth by measuring resazurin reduction incubated for 6 days by fluorescence microplate based assay. The class given is functional. The conditions noted are these: TMC 724, ATCC-25291, 144 h, time 6 day.

Data set [6] has as its system Mycobacterium tuberculosis. The data set is described as follows: Bactericidal activity against Non-replicating Mycobacterium tuberculosis ss18b-lux assessed as decrease in colony forming unit measured at 4.8 uM after 1 weeks. In kind it is functional. In a few lines:
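Streptomycin-dependent 18b-lux starved of streptomycin for 14 days (OD600 reset to 0.2 on days 7 and 13) to become non-replicating. Diluted to OD600 0.15 on dispensed compound and held at 37°C. On day 7, active wells plated on 7H11-OADC with 50 µg/mL streptomycin and incubated up to 8 weeks for cfu.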

The next data set concerns Pseudomonas aeruginosa. Kind of data set: Antibiotic activity against Pseudomonas aeruginosa POA1 assessed as reduction in bacterial cell growth by measuring resazurin reduction incubated for 6 days by fluorescence microplate based assay. In kind it is functional. The conditions noted are these: POA1, 144 h, time 6 day.
The subject of data set [7] is Mycobacteroides abscessus. The data set is described as follows: Antibiotic activity against Mycobacterium abscessus CIP104536, Rough variant assessed as reduction in bacterial cell growth by measuring resazurin reduction incubated for 6 days by fluorescence microplate based assay. The settings on record: 144 h, time 6 day. The class given is functional.
Data set [8] has as its system Escherichia coli. Kind of data set: Antibiotic activity against Escherichia coli deltatolC BW25113 deltatolC assessed as reduction in bacterial cell growth by measuring resazurin reduction incubated for 6 days by fluorescence microplate based assay. In kind it is functional. The settings on record: 144 h, time 6 day. In a few lines:
as §1

Data set [9] relates to Mycobacterium marinum. Kind of data set: In vivo antimycobacterial efficacy in Mycobacterium marinum expressing Wasabi infected zebrafish larvae assessed as prolongation of survival treated for 4 days after 1 day post infection. The class given is functional, organism-based. The conditions noted are these: dose 0.3-1.2 µM, time 4.0 day, DDE = dose-dependent effect. In a few lines: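 Golden mutant or Tg(mpeg1:mCherry) zebrafish embryos were dechorionated and anaesthetised in 0.016% tricaine. At 30 hpf, 2–3 nL containing about 200–250 cfu of Wasabi-expressing M. marinum M (pTEC15) was injected into the caudal vein. The inoculum was confirmed by plating on 7H10. Embryos were kept in E3 at 28.5 °C, 12 per well, to follow infection and survival.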

Data set [10] concerns Mycobacterium marinum. The data set is described as follows: Antibiotic activity against Mycobacterium marinum M strain assessed as reduction in bacterial cell growth by measuring resazurin reduction incubated for 6 days by fluorescence microplate based assay. In kind it is functional. The settings on record: 144 h, time 6 day.
Data set [11] concerns Mycolicibacterium smegmatis. Kind of data set: Antibiotic activity against Mycobacterium smegmatis mc2155 assessed as reduction in bacterial cell growth by measuring resazurin reduction incubated for 6 days by fluorescence microplate based assay. The settings on record: mc2155, 144 h, time 6 day. The class given is functional.
Data set [12] in a line: Toxicity in noninfected zebrafish larvae assessed as larval development. The settings on record: in vivo. Set-up: species or system Danio rerio.
Data set [13] relates to Mycobacterium tuberculosis. Kind of data set: Inhibition of Ndh2 in Mycobacterium tuberculosis assessed as increase in NADH/NAD+ ratio at 600 nM measured after 24 hrs. In a few lines:
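Mid-log H37Rv diluted to OD600 0.3 and exposed to compound at 37°C for 2 and 24 h. Pellets extracted in 0.2 M HCl (NAD⁺) or 0.2 M NaOH (NADH), bead-milled, heated 55°C 10 min, neutralised. NAD/NADH-Glo luminescence read against an NADH standard curve, corrected for OD600. Three independent experiments, duplicate technical replicates.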

The subject of the next data set is Staphylococcus aureus. Kind of data set: Antibiotic activity against Staphylococcus aureus SH1000 assessed as reduction in bacterial cell growth by measuring resazurin reduction incubated for 6 days by fluorescence microplate based assay. The settings on record: SH1000, 144 h, time 6 day. In kind it is functional. In a few lines: as §1
Data set [14] concerns Mycobacterium marinum. Kind of data set: In vivo antimycobacterial efficacy in Mycobacterium marinum expressing Wasabi infected zebrafish larvae assessed as prolongation of survival time at 4.8 uM treated for 4 days after 1 day post infection. In kind it is functional. The conditions noted are these: time 4 day.
Data set [15] in a line: Octanol/PBS partition coefficient, logD of compound at pH 7.4 measured after 2 hrs by shake flask method. The class given is physicochemical. The conditions noted are these: octanol/water, pH 7.4, 2 h. In a few lines: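 A 10 mM DMSO stock was diluted 50-fold into 1:1 octanol:PBS pH 7.4 and shaken gently for 2 h at room temperature. Each phase was diluted 50-fold in MeOH and quantified by LC-MS/MS. LogD = log of the octanol/PBS concentration ratio from mass signals. Run in triplicate.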

The test system of data set [16] is Mycobacterium marinum. Kind of data set: in vivo antimycobacterial efficacy in Mycobacterium marinum infected zebrafish larvae assessed as reduction in bacterial burden at 0.25 to 2 micog/ml measured after 2 to 4 days off post infection. In kind it is functional, organism-based. The conditions noted are these: time 2-4 day.
Data set [17] is described as follows: Toxicity in noninfected zebrafish larvae assessed as toxic effect. Set-up: species or system Danio rerio. The settings on record: in vivo.
Data set [18] deals with Mycobacterium tuberculosis. The data set is described as follows: Antimycobacterial activity against Mycobacterium tuberculosis H37Rv assessed as reduction in bacterial cell growth by measuring resazurin reduction incubated for 6 days by fluorescence microplate based assay. The conditions noted are these: time 6 day. In kind it is functional.
The next data set has as its system Bacillus subtilis. The data set is described as follows: Antibiotic activity against Bacillus subtilis ATCC6633 assessed as reduction in bacterial cell growth by measuring resazurin reduction incubated for 6 days by fluorescence microplate based assay. In kind it is functional. The settings on record: ATCC6633, 144 h, time 6 day.

Values after ≈ are worked out from the molar mass of the structure shown. Active and inactive are the calls of the source. Where only a bound is given, the exact number is not on record here.

On to `CC(C)[C@H]1CO[C@]23CCN(Cc4ccc(C(F)(F)F)cc4)C[C@H]2CCC(=O)N13`, for which the inhibition result in [1] was “Dde”. The MIC (commonly the smallest concentration in the dilution series that meets the test's criterion for growth inhibition) in data set [2] is 5 µM (≈ 1.98 µg/mL); in the data set on Escherichia coli [3], over 100 µM; with Klebsiella pneumoniae, over 100 µM; in the data set on Acinetobacter baumannii, over 100 µM; with Mycobacterium avium, 0.55 µM (≈ 0.218 µg/mL); with Pseudomonas aeruginosa it was over 100 µM. For the same molecule, the MIC in [7] is 6.3 µM (≈ 2.5 µg/mL); in the data set on Escherichia coli [8], 100 µM (≈ 39.6 µg/mL); with Mycobacterium marinum [10] it was 0.19 µM (≈ 0.0753 µg/mL); in [11], 1.3 µM (≈ 0.515 µg/mL); in the data set on Staphylococcus aureus, over 100 µM; in the data set with Bacillus subtilis, over 100 µM. Moreover, the Activity in data set [4] was 0.8 log10CFU; in [6], 1 log10CFU; in the data set on Mycobacterium marinum [9] it was “Dde”; in [12], “Non-Toxic”; in data set [17], “Non-Toxic”. Besides, the Drug metabolism result in data set [5] is reported as “Metabolite_Detected”. Besides, the inhibition result in data set [13] is “Active”. Moreover, in the data set with Mycobacterium marinum [14], the Time was found to be 3 days. For the same molecule, the log distribution coefficient (logD) (commonly lipophilicity at a set pH, counting ionised and neutral species) in [15] was found to be 3.4. In the data set with Mycobacterium marinum [16], the result was Active. Besides, the MIC98 in [18] came out at 0.1 µM (≈ 0.0396 µg/mL).

For the origin of these results see ChEMBL document CHEMBL5150070, “Tricyclic SpiroLactams Kill Mycobacteria In Vitro and In Vivo by Inhibiting Type II NADH Dehydrogenases” (J Med Chem, 2022).
